Assay results: ChEMBL document CHEMBL1135440, “(+)-Dinapsoline: an efficient synthesis and pharmacological profile of a novel dopamine agonist” (J Med Chem, 2002)
pEC50: −log10 of the molar value.

What was measured:
Rattus norvegicus [1] = assay: In vivo number of rotations at a dose of 0.2 mg/kg administered subcutaneously to Sprague-Dawley rats; type: functional; details: route subcutaneous
Method in brief: (§1)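 Sprague-Dawley rats with unilateral 6-OHDA lesions of medial forebrain bundle, prescreened for rotation to amphetamine (5 mg/kg: 800 rotations/3 h) and apomorphine (0.2 mg/kg: 100 rotations/1 h). Subcutaneous dosing; rotations counted over 10 h, mean ± sem, n 5–10 per group. Each rat received four treatments, weekly, counterbalanced order.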

[2] = In vitro intrinsic activity which is the ratio of the cyclase response of compound relative to that of dopamine; type: functional
Method in brief: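 cAMP accumulation in SK-N-MC cells (endogenous D1), varying compound concentrations with 1 mM IBMX, 10 min at 37 °C, cAMP by radioimmunoassay, nonlinear curve fitting. Intrinsic activity taken as ratio of compound maximal cyclase response to that of dopamine.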

Rattus norvegicus [3] = assay: In vivo number of rotations at a dose of 2 mg/kg administered subcutaneously to Sprague-Dawley rats; type: functional; details: route subcutaneous; method in brief: as §1
SK-N-MC [4] = assay: In vitro adenylate cyclase response in neuroblastoma cell line; type: functional, cell-based; details: Homo sapiens
Method in brief: (§2)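 SK-N-MC human neuroblastoma cells with endogenous D1 receptor, seeded at 10⁵ cells/mL 1 day before assay (37 °C, 5% CO₂). Cells exposed to varying compound concentrations in assay buffer with 1 mM IBMX, 10 min at 37 °C; stopped with 0.1 N HCl; cAMP measured by radioimmunoassay; dose-response curves fitted by nonlinear regression.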

SK-N-MC [5] = assay: In vitro adenylate cyclase response in neuroblastoma cell line SK-N-MC; type: functional, cell-based; details: Homo sapiens; method in brief: as §2

Intrinsic activity [2] | pEC50 (SK-N-MC [4]) | pEC50 (SK-N-MC [5]) | Compound | Rotations/10 h (Rattus norvegicus [1]) | Rotations/10 h (Rattus norvegicus [3])
1 | 6.66 | – | Oc1ccc2c(c1O)Cc1cccc3c1[C@H]2CNC3 | 4100 | 7000
– | – | – | CCCc1cc2c(s1)CN[C@@H]1CCc3cc(O)c(O)cc3[C@@H]21 [A-86929] | 1100 | 4200
– | < 5.00 | – | Oc1ccc2c(c1O)Cc1cccc3c1[C@@H]2CNC3 | 8 | 7
1.2 | – | 6.72 | Oc1ccc2c(c1O)Cc1cccc3c1C2CNC3 (racemic) | 1900 | 4800
